The source of these data is publication PMC9292875 (British Journal of Clinical Pharmacology, 2021).

Where “and” joins values, the source holds several entries; their conditions need not be identical. Identical values can stand only once. Where only a bound is given, the exact number is not on record here.

The subject of data set [1] is patients with advanced solid malignancies. The format is in vivo, human. The settings on record: linear mixed-effects model parameter estimate. The essentials: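 The model was a prespecified linear mixed-effects structure for placebo-free oncology trials. It regressed baseline-adjusted QTcF on plasma concentration, with random intercept and slope, plus a fixed effect for baseline QTcF centred on the overall baseline mean. Fitting used restricted maximum likelihood, assuming normal random effects and residuals. Only first-dose data were used (503 time-matched points, 180 patients). Fit was checked with goodness-of-fit plots.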

The nature of data set [2]: Plasma pharmacokinetics of capivasertib. The format is in vivo, human.
For data set [3], the system named is patients with advanced solid malignancies. The experiment in a line: Categorical evaluation of QTc, PR and QRS intervals. The format is in vivo, human. The conditions noted are these: of 180 patients. The essentials:
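Patients received single twice-daily-regimen doses of 80–800 mg, either continuous or intermittent. A 12-lead digital ECG was recorded after at least 10 min semi-supine rest. Triplicate tracings were taken about 5 min apart at each time point and averaged, then read centrally. Thresholds were QTc ≥450, ≥480 and ≥500 ms; ΔQTc ≥30 and ≥60 ms; PR ≥200 ms; and QRS ≥110 ms.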

The test system is the same in data set [4]. The experiment in a line: Exploratory graphical analysis of model assumptions. The format is in vivo, human. The essentials:
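Before modelling, first-dose paired data were plotted to check four assumptions: no drug effect on heart rate; a suitable HR correction (RR versus uncorrected QT, QTcF and QTcB); no hysteresis (mean ΔQTcF against concentration, joined in time order per dose); and linearity (loess smooth, linear regression, binned means). Sampling was at baseline, 1, 2, 6 and 24 h (escalation/expansion) or at baseline, 2 and 4–6 h (mutation cohorts).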

In data set [5] the test system is patients. The settings on record: available clinical data; cited from earlier work.

As for `NC1(C(=O)N[C@@H](CCO)c2ccc(Cl)cc2)CCN(c2ncnc3[nH]ccc23)CC1` [capivasertib, 4‐amino‐N‐[(1S)‐1‐(4‐chlorophenyl)‐3‐hydroxypropyl]‐1‐(7H‐pyrrolo[2,3‐d]pyrimidin‐4‐yl)piperidine‐4‐carboxamide], in data set [1], the “ɛ Residual variability” value is 6.452 ms; the “η0 Random effect for intercept” value was 5.350 ms; the “θ0 Intercept” value is -0.269 ms; the “θ1 Slope of capivasertib concentration vs ΔQTcF” value is 0.003 ms/(ng/mL) and 0.00337 ms/(ng/mL). The “θ2 Impact of baseline QTcF on ΔQTcF” value in data set [1] is −0.119. For the same compound, the Drug accumulation result in data set [2] (4 days on/3 days off intermittent schedule) is recorded as “less than twofold”. Further, the “Time at which Cmax was reached after dosing” value in data set [2] (after first dose) is “approximately 2 hours”. Moreover, in data set [3] (doses from 80 mg to 800 mg), the “Patients with QRS ≥ 110 ms” value is reported as 5.0%. Also, in data set [3] (single doses 80-800 mg), the “Patients with QTcF ≥ 480 ms” value was “No patients” and the “Patients with ΔQTcF ≥ 60 ms” value is listed as “No patients”. Further, in data set [4] (after administration of first dose), the “Time to maximum ΔQTcF” value was no more than 2 h. Moreover, the “ΔHR (change in heart rate)” value in data set [4] (after first dose, small decrease at 1 hour, not dose-dependent) is given as no more than 10 beats per minute. Further, the “Time delay between concentration and ΔQTcF (hysteresis plots)” value in data set [4] (in vivo) is “No evidence of a time‐delay”. In addition, the “Reports of serious cardiac events or ECG changes” value in data set [5] is given as “no reports of sudden death, torsades de pointes, seizures or electrocardiogram (ECG) changes that were considered serious”.
